# Screening results deposited in PubChem by Broad Institute.
# T cruzi growth-1 – T. cruzi intracellular proliferation inhibitors, primary screen, cell-based, beta-gal Tulahuen parasites, NIH3T3 host, luminescence; T. cruzi beta-gal in NIH3T3, GalScreen luminescence, 90 h; inhibition, % at 8.34 µM; 77,000 tested, 5.9% active;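 active = mean inhibition above about 93%, with at least 55% of replicates each passing it, limit read from the data, passing the limit was not always enough; inconclusive = only one of those two conditions holds; inactive = neither condition holds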
# GASC1 inh – inhibitors of GASC-1 (KDM4C) histone demethylase, primary screen, biochemical, single concentration HTS; Lysine-specific demethylase 4C (Homo sapiens), Q9H3R0; GST-KDM4C 2-372, H3K9me3 peptide, LANCE TR-FRET; inhibition, % at 12.5 µM; 96,000 tested, 0.15% active;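 active = mean replicate inhibition above about 25%, with at least 55% of replicates also reaching it, limit read from the data, passing the limit was not always enough; inconclusive = only one of those two conditions met; inactive = neither condition met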
# Target sequence (Q9H3R0 2-372 limits assumed): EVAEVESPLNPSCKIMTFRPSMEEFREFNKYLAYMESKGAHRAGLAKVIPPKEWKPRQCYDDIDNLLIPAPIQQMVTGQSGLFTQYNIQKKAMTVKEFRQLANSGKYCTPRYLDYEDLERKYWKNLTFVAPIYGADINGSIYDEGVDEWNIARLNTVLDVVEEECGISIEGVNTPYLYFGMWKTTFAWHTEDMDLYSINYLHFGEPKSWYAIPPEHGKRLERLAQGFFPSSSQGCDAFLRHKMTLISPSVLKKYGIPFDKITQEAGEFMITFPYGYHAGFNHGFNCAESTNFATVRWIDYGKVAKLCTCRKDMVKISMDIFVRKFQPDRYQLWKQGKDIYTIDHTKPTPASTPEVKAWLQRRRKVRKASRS
#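 Material: N-terminal GST-fused human GASC-1 (KDM4C) fragment, residues 2-372. Input: 10 nM enzyme. Incubation: enzyme reaction 30 min, then detection 60 min, both room temperature. Doses: one test concentration per compound. Read-out basis: inhibition from TR-FRET ratio decrease. Detection: LANCE TR-FRET, excitation 340 nm, emissions 618 and 671 nm.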
# IDH1 R132H inh – inhibitors of IDH1 R132H reductase, primary screen, biochemical, plate reader, single point | Isocitrate dehydrogenase [NADP] cytoplasmic (Homo sapiens), O75874 | diaphorase/resazurin fluorescence, 60 min | inhibition, % at 10 µM | 70,000 tested, 0.18% active | AID 624101, 2012; in the data active = inhibition above about 34%; inconclusive = no clear call, values can overlap the other calls; inactive = below about 11%;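 note: 0% = DMSO and 100% = no enzyme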
# Pf Dd2 inh – P. falciparum Dd2 growth inhibitors, primary screen, SYBR Green fluorescence, single dose replicates; 72 h; active compounds read low; 94,000 tested, 2.3% active; AID 1159554, 2015; activity change, % at 10 µM; in the data active = activity change below about -80%; inconclusive = no clear call, values can overlap the other calls
# T cruzi growth-2 – T. cruzi intracellular proliferation inhibitors, confirmation, cell-based, NIH3T3 host, beta-gal parasite, luminescence, cherry-pick | shares compounds with T cruzi growth-1 | T. cruzi beta-gal in NIH3T3, GalScreen luminescence, 90 h | AID 651739, 2012 | 5,600 tested, 72% active | inhibition, % at 8.35 µM;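 active = mean replicate inhibition above about 95% and at least 55% of replicates individually reaching it, limit read from the data; inconclusive = only one of the two criteria is met; inactive = neither criterion is met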
# T cruzi growth-3 – inhibitors of intracellular T. cruzi replication, confirmation, NIH3T3 host cells, beta-gal parasites, cherry-pick, set 2 | T. cruzi beta-gal in NIH3T3, GalScreen luminescence, 90 h | 5,600 tested, 21% active | shares compounds with T cruzi growth-1 | inhibition, % at 2.09 µM;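 active = mean inhibition above about 95%, with at least 55% of replicates also reaching it, limit read from the data; inconclusive = meets just one of the two conditions; inactive = meets neither condition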;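 note: plate controls were neutral control median for no effect and positive control median for full effect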
# 3T3 cytotox – cytotoxicity in mouse NIH/3T3 fibroblasts, confirmation, cytotoxicity control for T. cruzi proliferation inhibitor project, cell-based, cherry-pick, single point | 5,600 tested, 14% active | NIH/3T3 viability, CellTiter-Glo ATP luminescence, 90 h | cytotoxicity (signal decrease), % at 8.35 µM | shares compounds with T cruzi growth-1;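 active = mean signal decrease across replicates above about 35% based on untreated-well scatter, with enough replicates individually passing, limit read from the data; inconclusive = no rule stated though some were filed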;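 note: 0% = median of neutral control wells and 100% = median of positive control wells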
# NIH3T3 tox 2 – NIH/3T3 fibroblast cytotoxicity, confirmation, cytotoxicity control, cell-based, cherry-pick, single point, set 2. shares compounds with T cruzi growth-1. NIH/3T3 viability, CellTiter-Glo ATP luminescence, 90 h. inhibition, % at 24.9 µM. 5,600 tested, 56% active. AID 651744, 2012;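 active = mean loss of cell viability signal at or above a set limit, and enough replicates individually reaching it; inconclusive = meets only the mean limit or only the replicate share; inactive = meets neither condition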;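 note: 0% = median of neutral control wells and 100% = median of positive control wells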
# * marks the source's active call; other numbers are inactive results; ? = inconclusive; / = not tested or not shown. In the library only some 5.9% were active in any assay of this set; here they are far more common.
SMILES,T cruzi growth-1,GASC1 inh,IDH1 R132H inh,Pf Dd2 inh,T cruzi growth-2,T cruzi growth-3,3T3 cytotox,NIH3T3 tox 2
C[C@H](CO)N1C[C@H](C)[C@H](CN(C)S(=O)(=O)c2ccc(F)cc2)Oc2ncc(-c3cccc(C(F)(F)F)c3)cc2C1=O,109*,-1,-4,-25,102*,59,42*,54*
O=S(=O)(c1cccs1)N1CCCCN2[C@H](CO)[C@@H](c3ccc(/C=C/c4ccccc4)cc3)[C@@H]2C1,97*,1,/,8,105*,42,26,23
COc1cc(C(c2c[nH]c3ccccc23)c2c[nH]c3ccccc23)c(O)c([N+](=O)[O-])c1,/,/,1,/,/,/,/,/
Cc1ccccc1S(=O)(=O)N1[C@H](C#N)[C@H](c2ccc(C#CC3CCCCC3)cc2)[C@@H]1CO,84,-2,/,-44,/,/,/,/
CCC(=O)N(C)C[C@H]1Oc2cc(C#Cc3ccncc3)ccc2S(=O)(=O)N([C@H](C)CO)C[C@H]1C,107*,17,?,-45,38,36,13,38*
Cc1cc(C(=O)Nc2cccc3c2O[C@@H](CN(C)Cc2ccc(C(=O)O)cc2)[C@H](C)CN([C@H](C)CO)C3=O)n(C)n1,/,2,3,-1,/,/,/,/
COc1ccc(-c2ccc([C@@H]3[C@@H](CO)N4CCCCN(C(=O)c5ccc(F)cc5)C[C@@H]34)cc2)cc1,67,1,/,22,/,/,/,/
O=C(Nc1ccccc1)N1CCCCN2[C@@H](CO)[C@@H](c3ccc(C#Cc4ccccn4)cc3)[C@@H]2C1,101*,1,/,-30,110*,105*,-3,16
O=C(C1CCCC1)N1CCCCN2[C@H](CO)[C@@H](c3ccc(C#CC4(O)CCCC4)cc3)[C@H]2C1,104*,/,/,-13,-5,20,6,19
COC(=O)c1ccccc1NC(=O)CSc1nnc(-c2cc3cccc(OC)c3o2)n1C,/,/,-1,/,/,/,/,/
C[C@H]1CN([C@@H](C)CO)C(=O)c2cccc(NC(=O)c3nc4ccccc4s3)c2O[C@H]1CN(C)Cc1ccc(Cl)c(Cl)c1,97*,-4,/,-57,112*,73,47*,54*
OC[C@@H]1Nc2ccc(-c3ccccc3)cc2[C@@H]2[C@H]1CCN2Cc1ccc(F)cc1,75,1,/,-71,/,/,/,/
Cc1ccccc1S(=O)(=O)N1CCCCN2[C@H](CO)[C@H](c3ccc(-c4cccc(F)c4)cc3)[C@@H]2C1,81,-2,/,-14,/,/,/,/
O=C(CSc1nnnn1-c1ccccc1)Nc1ccc(Br)cc1Cl,/,/,0,/,/,/,/,/
CO[C@@H]1CN(C)C(=O)c2cc(NC(=O)C3CCOCC3)ccc2OC[C@@H](C)N(CC2CC2)C[C@@H]1C,99*,1,0,-36,46,10,-14,6
C[C@H](CO)N1C[C@H](C)[C@H](CN(C)S(=O)(=O)c2ccc(Cl)cc2)OCCCC[C@H](C)Oc2ccc(NS(=O)(=O)c3ccc(F)cc3)cc2C1=O,106,0,-2,-32,/,/,/,/
CN1c2ccc(-c3cccc(C#N)c3)cc2[C@@H]2[C@@H](CCN2S(=O)(=O)c2ccccc2F)[C@@H]1CO,92*,-1,/,-33,108*,70,?,6
COc1ccccc1-c1ccc2c(c1)O[C@@H](CN(C)S(=O)(=O)c1ccc(F)cc1)[C@H](C)CN([C@@H](C)CO)S2(=O)=O,108*,-1,0,-82*,109*,79,27,?
C[C@H](O)C#Cc1ccc([C@@H]2[C@H](CO)N3CCCCN(S(=O)(=O)c4ccccc4)C[C@@H]23)cc1,114*,2,/,-21,19,13,-1,19
C[C@@H]1CN([C@H](C)CO)C(=O)c2cccc(NC(=O)Nc3ccc(C(F)(F)F)cc3)c2O[C@@H]1CN(C)Cc1ccc(Oc2ccccc2)cc1,120*,0,/,-33,97*,98*,29,104*
Cc1ccc(S(=O)(=O)Nc2cccc3c2O[C@@H](CN(C)Cc2ccc(C(=O)Nc4ccccc4N)cc2)[C@H](C)CN([C@@H](C)CO)C3=O)cc1,/,3,/,-72,/,/,/,/
C[C@H](CO)N1C[C@H](C)[C@H](CN(C)C(=O)Nc2ccccc2)Oc2ncc(/C=C/c3ccccc3)cc2C1=O,97*,/,3,-69,98*,65,36*,90*
C[C@@H]1CN([C@H](C)CO)S(=O)(=O)c2ccc(C3=CCCC3)cc2O[C@H]1CN(C)CC1CCCC1,105*,-2,-1,-57,92,91,59*,105*
COc1ccccc1-n1nnnc1SCC(=O)Nc1cc(OC)c(OC)c(OC)c1,/,/,0,/,/,/,/,/
CCC(=O)N1CCCCN2[C@H](CO)[C@H](c3ccc(C#Cc4ccccc4)cc3)[C@@H]2C1,117*,-1,/,-14,104*,85,52*,58*
SMILES,T cruzi growth-1,GASC1 inh,IDH1 R132H inh,Pf Dd2 inh,T cruzi growth-2,T cruzi growth-3,3T3 cytotox,NIH3T3 tox 2
COc1ccccc1C#Cc1ccc2c(c1)[C@H]1[C@H](CCN1C(=O)c1ccc(F)cc1)[C@@H](CO)N2,/,-3,/,-65,/,/,/,/
C[C@@H]1CCCCO[C@@H](CN(C)Cc2ccc3c(c2)OCO3)[C@@H](C)CN([C@H](C)CO)C(=O)c2cc(NC(=O)Nc3ccc(F)cc3)ccc2O1,97*,-1,4,-13,114*,30,11,-6
CN1c2ccc(-c3cccc(C#N)c3)cc2[C@H]2[C@H](CCN2S(=O)(=O)c2ccc(F)cc2)[C@@H]1CO,96*,-1,/,9,102*,48,18,13
C[C@H]1CN([C@@H](C)CO)C(=O)c2cccc(NC(=O)Nc3ccc(C(F)(F)F)cc3)c2O[C@H]1CN(C)Cc1ccc(C(F)(F)F)cc1,94,-1,/,-8,/,/,/,/
COc1cccc(C#Cc2ccc3c(c2)O[C@H](CN(C)C)[C@H](C)CN([C@H](C)CO)S3(=O)=O)c1,-43,-1,0,-71,/,/,/,/
COc1ccc(NC(=O)N(C)C[C@H]2Oc3cc(-c4ccc(C)cc4)ccc3S(=O)(=O)N([C@@H](C)CO)C[C@@H]2C)cc1,126*,-1,0,-74,107*,60,-9,37*
COc1ccc(CN(C)C[C@H]2Oc3ccc(NC(=O)Nc4ccc5c(c4)OCO5)cc3CC(=O)N([C@H](C)CO)C[C@H]2C)cc1,99*,0,2,31,110*,20,1,8
